What was measured:
MDCK = assay: Cytotoxicity against MDCK cells after 48 hrs by methylene blue dye-based spectroscopy relative to control; format: cell-based, Canis lupus familiaris; details: dog
In short: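 MDCK cells. CC50 is the compound concentration that kills half of the cell population.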

[1] = Inhibition of influenza A virus H1N1 endonuclease N-terminal domain of PA-subunit expressed in Escherichia coli BL21(DE3) using FAM-AAT CGC AGG CAG CAC TC-TAM as substrate by FRET assay
In short: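 Recombinant PA_N construct from pH1N1 2009 influenza in a FRET read-out of endonuclease cleavage. Compounds were first screened at 200 μM, then run in dose-response to derive IC50.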

Influenza A virus = assay: Antiviral activity against Influenza A virus (A/Puerto Rico/8/1934(H1N1)) infected in MDCK cells assessed as inhibition of virus-induced cytopathic effect after 48 hrs by CellTitre-Glo assay; format: functional, organism-based
In short: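 MDCK cells infected with PR8 H1N1. IC50 is the compound concentration at which half of the infected cells survive. Only compounds with CC50 above 50 μM in MDCK cells were tested.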

[2] = Influenza A virus, A/Puerto Rico/8/1934(H1N1), MDCK, 48 h, read-out: IC50

Question: Which CC50 (MDCK; read-out: CC50) does the source give for O=C(/N=C1/C(=O)Nc2ccc(Br)cc21)/C(O)=C/C(=O)c1ccc(Cl)cc1 here?
Answer: Its CC50 is greater than 50 µM.

Question: What about the IC50 [1] of the same molecule?
Answer: Its IC50 is 23 µM.

Question: With O=C(N/N=C\c1cccc(Cl)c1Cl)c1ccc(O)c(O)c1 as the molecule, how does the CC50 (MDCK; read-out: CC50) read?
Answer: Its CC50 is 6.8 µM.

Question: And the IC50 [1]?
Answer: The IC50 was 0.7 µM.

Question: What does the source list for O=C(Cc1ccccc1)c1ccc(O)c(O)c1O?
Answer: CC50 (MDCK; read-out: CC50): 18.1 µM; IC50 [1]: 1.5 µM

Question: For C/C(=N/NC(=O)c1ccc(O)c(O)c1)c1ccc(C)cc1, which IC50 (Influenza A virus; [2]) is on record?
Answer: The IC50 was greater than 50 µM.

Question: What about the CC50 (MDCK; read-out: CC50) of the same molecule?
Answer: The CC50 was greater than 50 µM.

Question: What about the IC50 [1] of the same molecule?
Answer: The IC50 was 2.1 µM.

Question: With COc1ccc(NC(=O)/C(O)=C/C(=O)c2ccc(C)cc2)cc1 as the molecule, how does the IC50 (Influenza A virus; [2]) read?
Answer: Its IC50 is greater than 50 µM.

Question: And the CC50 (MDCK; read-out: CC50)?
Answer: Its CC50 is greater than 50 µM.

Question: What about the IC50 [1] of the same molecule?
Answer: The IC50 was 0.6 µM.

Question: With O=C(N/N=C\c1ccc(/C=N/NC(=O)c2ccc(O)c(O)c2)cc1)c1ccc(O)c(O)c1 as the molecule, how does the IC50 (Influenza A virus; mdck) read?
Answer: Its IC50 is “ND(Insoluble)”.

Question: And the CC50 (MDCK)?
Answer: Its CC50 is “ND(Insoluble)”.

Question: And the IC50 [1]?
Answer: Its IC50 is 23 µM.

Question: With Cc1ccc(C(=O)/C=C(O)/C(O)=C/C(=O)c2ccc(C)cc2)cc1 as the molecule, how does the IC50 (Influenza A virus; [2]) read?
Answer: The IC50 was 23 µM.

Question: What about the CC50 (MDCK; read-out: CC50) of the same molecule?
Answer: Its CC50 is greater than 50 µM.

Question: And the IC50 [1]?
Answer: Its IC50 is 6 µM.

Question: Which IC50 (Influenza A virus; [2]) does the source give for O=C(N/N=C\c1ccccc1Cl)c1cc(O)c(O)c(O)c1 here?
Answer: Its IC50 is 18 µM.

Question: And the CC50 (MDCK; read-out: CC50)?
Answer: The CC50 was greater than 100 µM.

Question: What about the IC50 [1] of the same molecule?
Answer: The IC50 was 14 µM.

Question: Which IC50 (Influenza A virus; [2]) does the source give for Cc1ccccc1/C=N\NC(=O)c1ccc(O)c(O)c1 here?
Answer: Its IC50 is greater than 50 µM.

Question: What about the CC50 (MDCK; read-out: CC50) of the same molecule?
Answer: The CC50 was greater than 50 µM.

Question: And the IC50 [1]?
Answer: The IC50 was 1.9 µM.

Question: Which IC50 (Influenza A virus; [2]) does the source give for COc1ccc(NC(=O)/C(O)=C/C(=O)c2ccc(Cl)cc2)cc1 here?
Answer: Its IC50 is greater than 50 µM.

Question: And the CC50 (MDCK; read-out: CC50)?
Answer: The CC50 was greater than 100 µM.

Question: What about the IC50 [1] of the same molecule?
Answer: The IC50 was 0.74 µM.

Question: Which IC50 (Influenza A virus; [2]) does the source give for O=C1CC2(CCCCC2)Oc2c1ccc(O)c2O here?
Answer: Its IC50 is greater than 100 µM.

Question: What about the CC50 (MDCK; read-out: CC50) of the same molecule?
Answer: Its CC50 is greater than 100 µM.

Question: What about the IC50 [1] of the same molecule?
Answer: The IC50 was 8 µM.

Question: For CC(=O)N1CCC2(CC1)CC(=O)c1ccc(O)c(O)c1O2, which IC50 (Influenza A virus; [2]) is on record?
Answer: Its IC50 is greater than 100 µM.

Question: What about the CC50 (MDCK; read-out: CC50) of the same molecule?
Answer: The CC50 was greater than 100 µM.

Question: What about the IC50 [1] of the same molecule?
Answer: Its IC50 is 46 µM.

Question: What does the source list for COc1ccccc1N1CCN(/N=C/c2ccc(O)c(O)c2)CC1?
Answer: CC50 (MDCK; read-out: CC50): 13 µM; IC50 [1]: 2 µM

Question: Which results are given for O=C(Cc1ccccc1Cl)c1ccc(O)c(O)c1O?
Answer: IC50 (Influenza A virus; [2]): > 50 µM; CC50 (MDCK; read-out: CC50): > 50 µM; IC50 [1]: 5 µM

Question: With O=C(/C=C(O)/C(O)=C/C(=O)c1ccc(Cl)cc1)c1ccc(Cl)cc1 as the molecule, how does the IC50 (Influenza A virus; [2]) read?
Answer: Its IC50 is greater than 50 µM.

Question: And the CC50 (MDCK; read-out: CC50)?
Answer: Its CC50 is greater than 100 µM.

Question: And the IC50 [1]?
Answer: The IC50 was 11.7 µM.

Question: With Cc1ccccc1CC(=O)c1ccc(O)c(O)c1O as the molecule, how does the CC50 (MDCK; read-out: CC50) read?
Answer: Its CC50 is 21 µM.

Question: What about the IC50 [1] of the same molecule?
Answer: Its IC50 is 11 µM.

Reference: ChEMBL document CHEMBL3108673, “Computation-guided discovery of influenza endonuclease inhibitors” (ACS Med Chem Lett, 2014)
